Measured values from different studies.
Each line is one published result; the experiments were not run side by side.
Target: Vascular endothelial growth factor receptor 2 (KDR, Homo sapiens, UniProt P35968)

Compound | assay | conditions | remaining binding [%]
FC(F)(F)Oc1cccc(-c2cnc3ccc(-c4ccncc4)nn23)c1 | cell-free assay, competition with immobilised ligand | 5 µM | 18
CO[C@@H](C)c1c(Nc2ccc([C@@H](N(C)C(=O)C3CCS(=O)(=O)CC3)C(F)(F)F)cc2)cnc2cc(Cl)nn12 | cell-free assay, competition with immobilised ligand | 1 µM | 95
CC(C)(C)c1ccc(-c2nc(CBr)nn2-c2cccc(O)c2)cc1 | cell-free assay, competition with immobilised ligand | 10 µM | 83
Cc1cc(-n2nc(Cc3cc(F)cc(C(F)(F)F)c3)nc2C)ccc1C(N)=O | cell-free assay, competition with immobilised ligand | 1 µM | 100
CN(C)c1ncc(F)c(-c2cnn3ncccc23)n1 | binding | 1 µM | 75
C[C@@H]1CN(c2ccc3ncc(-c4ccc5[nH]nc(C6CC6)c5c4)n3n2)C[C@H](C)O1 | binding, competition with immobilised ligand | 50 nM | 86
CN(C)C(=O)Cn1cc(-c2nc(C3(c4ccc(-c5cnc(N)nc5)cc4)CC3)no2)cn1 | cell-free assay, competition with immobilised ligand | 1 µM | 70
Cc1cnn2ncc(-c3ccnc(N(C)C)n3)c2c1 | binding | 1 µM | 96
C[C@@H](c1ccc(-n2cnc3c(N)ncnc32)cc1)N1CCc2nn(C)c(Cc3ccccc3)c2C1=O | binding, competition with immobilised ligand | 0.1 µM | 69
N#Cc1ccccc1CSc1nnc2c(n1)[nH]c1ccccc12 | binding, competition with immobilised ligand | 10 µM | 95
C[C@@H]1CCN(c2nccc(-c3cnn4ncccc34)n2)C1 | binding | 1 µM | 87
COc1cnc(Nc2cccc(S(N)(=O)=O)c2)nc1N1CCN(c2ccccc2)C(=O)C1 | binding, competition with immobilised ligand | 1 µM | 100
O=C(NCCCN1CCOCC1)c1ccc(Nc2nccc(-c3cc4ccccc4s3)n2)cc1 | binding, competition with immobilised ligand | 1 µM | 72
N[C@H]1CCN(c2nccc(-c3cnn4ncccc34)n2)C1 | binding | 1 µM | 100
Cc1cnc(Nc2ccc(C(=O)N3CCC(N4CCCC4)CC3)cc2)nc1-c1cc2ccccc2s1 | binding, competition with immobilised ligand | 1 µM | 4.3
CCCOc1ccc([C@@H]2[C@@H](C(=O)O)[C@H](c3ccc4c(c3)OCO4)CN2CC(=O)Nc2c(CC)cccc2CC)cc1 | cell-free assay, competition with immobilised ligand | 1 µM | 72
O=C(Nc1c[nH]nc1C(=O)NC1CCNCC1)c1cc(F)cc(F)c1 | binding, competition with immobilised ligand | 1 µM | 93
N#CC1(c2ccccn2)CCN(Cc2cc(C(=O)N3CCCC3)c(=O)n3ccccc23)CC1 | cell-free assay, competition with immobilised ligand | 1 µM | 92
CC1CCCN1c1nccc(-c2cnn3ncccc23)n1 (stereo not shown) | binding | 1 µM | 100
CC(C)CC(=O)N1CCc2nc(-c3ccc(Br)cc3)nc(N(C)Cc3ccccc3)c2C1 | cell-free assay, competition with immobilised ligand | 0.1 µM | 100
O=C(c1ccc(Nc2nccc(-c3cc4ccccc4s3)n2)cc1)N1CCC(N2CCCC2)CC1 | binding, competition with immobilised ligand | 1 µM | 47
CCC(=O)N[C@@H]1CC[C@H](C(=O)N(C)c2ccc(-c3nc4ccccc4o3)cc2)C1 | cell-free assay, competition with immobilised ligand | 1 µM | 77
COc1ncc2cc3ccccc3nc2c1C#N | cell-free assay, competition with immobilised ligand | 5 µM | 100
CN(c1nccc(-c2cnn3ncccc23)n1)C1CC1 | binding | 1 µM | 100
O=C(O)[C@H]1[C@H](Cn2nnc3ccccc3c2=O)CC[C@@H]1C(=O)c1ccc(OCCC2CCOCC2)cc1 | cell-free assay, competition with immobilised ligand | 1 µM | 88
